Data published in paper PMC3288193 (Clinical Immunology (Orlando, Fla.), 2011).

Columns and labels:
[1] = tested on: purified Class II molecules (DRB1*0101, DRB1*0301, DRB1*0401, DRB1*0701, DRB1*1501); assay: Competition-based class II HLA binding assay; set-up: species or system human; settings: test peptide 100 μM; average of 5 DRB1 alleles; Fig. 2
In short: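 Non-biotinylated test peptides (HPLC-purified ≥80%) at 100 μM competed against biotinylated standard peptide (0.1 μM) for purified class II molecules (50 nM), 24 h at 37°C. Complexes were captured on ELISA plates with pan anti-class II L243, then incubated with europium-streptavidin for 1 h at RT, developed 15–20 min, and read by TRF. Triplicates. Percent inhibition per allele was averaged across five alleles.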

[2] = tested on: LN cells of hemophilic FVIII KO E16 mice (H-2b); assay: T cell proliferation of LN cells from peptide-immunized E16 mice; assay type: in vivo, mouse; settings: LN cells stimulated with 2191 in presence of competitor ORG peptides over a range of concentrations, Appendix Fig. 1
[3] = tested on: LN cells of HLA-DR4 (DRB1*0401) transgenic mice; assay: T cell proliferation of LN cells from peptide-immunized DR4 mice; assay type: in vivo, mouse; settings: DR4 mice immunized with mixture of 2231-M1, -M2, -M3, 3 μg each in CFA; Fig. 5C
In short: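 Mixed peptides (3 μg each in CFA) were injected subcutaneously via hind footpad and tail base. After two weeks, pooled draining inguinal/popliteal LN cells (0.5×10^6/well) were stimulated 48 h with ORG or MOD peptides (0, 1, 3, 10 μg/ml) in RPMI 1640 with 2% FBS and 0.5% hemophilic mouse serum. Cells were pulsed with 1 μCi [3H]-thymidine for 16–20 h and beta-counted. Results are background-subtracted ΔCPM, mean ± SEM of triplicates.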

2191-M1: modified (MOD) version of 2191-O with one substitution, F2196G (TASSYGTNMFATWSPSKARL)
effect of modification on average HLA binding versus ORG peptide [1]: only moderately reduced binding

2191-O: original (ORG) human FVIII C2 domain epitope cluster peptide, amino acid positions 2191–2210 (TASSYFTNMFATWSPSKARL)
HLA binding, average across HLA alleles (rank among ORG peptides) [1]: bound strongest
effect of competitor ORG peptides on 2191-O-specific proliferation [2]: not affected by the presence of competitor ORG peptides

2231-M1: modified (MOD) version of 2231-O with F2234G mutation (QVDGQKTMKVTGVTTQGVKSL)
de novo immunogenicity of MOD peptides (T cell proliferation) [3]: significantly lower
effect of modification on average HLA binding versus ORG peptide [1]: lower HLA binding
